Test results published in ChEMBL document CHEMBL1139384, “First Cdc7 kinase inhibitors: pyrrolopyridinones as potent and orally active antitumor agents. 2. Lead discovery” (J Med Chem, 2009).
pIC50: −log10 of the molar value. Active and inactive are the calls of the source. The calls are words filed in the database; no cut-off is given here.

What was measured:
[1] = Inhibition of Cdk2E
[2] = target: Vascular endothelial growth factor receptor 3 (Homo sapiens, UniProt P35916); assay: Inhibition of VEGFR3
[3] = Antiproliferative activity against human NCI-H929 cells after 72 hrs by luciferase based assay; type: functional, cell-based; conditions: NCI-H929, 72 h
Outline: (§1)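 Cells seeded at 2500–5000/well in complete medium (RPMI1640, McCoy's or DMEM with 10% FCS, by line); compound added after 24 h, 72 h at 37 °C, 5% CO2.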

[4] = Inhibition of CK2
[5] = target: RAC-alpha serine/threonine-protein kinase (Homo sapiens, UniProt P31749); assay: Inhibition of AKT1
Mus musculus = assay: Inhibition of human Cdc7 in human A2780 cells xenografted in CDI nu/nu mouse assessed as inhibition of Ser53 phosphorylation of Mcm2 protein at 60 mg/kg, po first dose administered at 6 hrs and second dose 3 hrs after first dose by Western blot; type: functional, organism-based; parameters: dose 60 mg/kg
Outline: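 A2780 human ovarian carcinoma grown subcutaneously in CDI nu/nu mice. Two oral doses of 60 mg/kg were given within 6 h, the second 3 h after the first. Tumors were explanted and analysed by Western blot for MCM2 phosphorylated at Ser40 and Ser53, with total MCM2 and tubulin as loading controls. Vehicle-treated tumors served as controls.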

Aurora kinase A = Aurora kinase A (Homo sapiens, UniProt O14965); assay: Inhibition of AUR2
[6] = Inhibition of PDGFR
[7] = target: Tyrosine-protein kinase ABL1 (Homo sapiens, UniProt P00519); assay: Inhibition of ABL
[8] = AUC (0 to infinity) in Beagle dog at 10 mg/kg, po administered as single dose; type: ADME, organism-based, Canis lupus familiaris; parameters: time infinity, dose 10 mg/kg, route oral; conditions: plasma
Outline: (§2)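 Single iv or oral dose in 5% dextrose to overnight-fasted animals. Nu/Nu mice: males, 3 per route, saphenous bleeds to 24 h. Han-Wistar rats: males, 3 per route, jugular bleeds to 24 h. Beagle dogs: 2 per sex, iv and po crossover 2 weeks apart, jugular bleeds to 48 h. Plasma by LC/MS/MS; noncompartmental parameters, AUC by linear trapezoid with extrapolation.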

[9] = target: Fibroblast growth factor receptor 1 (Homo sapiens, UniProt P11362); assay: Inhibition of FGFR1
[10] = target: Cyclin-dependent kinase 5/CDK5 activator 1 (Homo sapiens, UniProt Q00535); assay: Inhibition of CDK5/p25; type: protein-complex assay
[11] = target: Cyclin-dependent kinase 4 (Homo sapiens, UniProt P11802); assay: Inhibition of CDK4
[12] = Volume of distribution at steady state in Beagle dog at 5 mg/kg, iv administered as single dose; type: ADME, organism-based, Canis lupus familiaris; parameters: dose 5 mg/kg, route intravenous; conditions: in vivo, read-out: Vdss
Outline: (§3)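 Overnight-fasted Beagle dogs, 2 per sex, in a crossover design: 5 mg/kg iv and 10 mg/kg po, two weeks apart, in 5% dextrose. Jugular blood was drawn up to 48 h, and urine was collected over 0–8, 8–24 and 24–48 h. Samples were assayed by LC/MS/MS and analysed noncompartmentally.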

[13] = Antiproliferative activity against human […] cells after 72 hrs by luciferase based assay; type: functional, cell-based; outline: as §1
[14] = target: Cyclin-dependent kinase 2 (Homo sapiens, UniProt P24941); assay: Inhibition of Cdk2A
[15] = target: Mitogen-activated protein kinase 1 (Homo sapiens, UniProt P28482)
[16] = target: Inhibitor of nuclear factor kappa-B kinase subunit epsilon (Homo sapiens, UniProt Q14164); assay: Inhibition of IKKi
[17] = Half life in nu/nu mouse at 10 mg/kg, po administered as single dose; type: ADME, organism-based; parameters: dose 10 mg/kg, route oral; conditions: in vivo; outline: as §2
[18] = Cmax in nu/nu mouse at 10 mg/kg, po administered as single dose; type: ADME, organism-based; parameters: dose 10 mg/kg, route oral; conditions: in vivo; outline: as §2
Cytochrome P450 2C8 = Cytochrome P450 2C8 (Homo sapiens, UniProt P10632); assay: Inhibition of human CYP2C8; type: ADME
[19] = Cmax in Wistar rat at 20 mg/kg, po administered as single dose; conditions: in vivo
NHDF = assay: Antiproliferative activity against human NHDF cells after 72 hrs by luciferase based assay; type: cell-based
[20] = Tmax in Wistar rat at 20 mg/kg, po administered as single dose; conditions: in vivo
[21] = Clearance in Beagle dog at 5 mg/kg, iv administered as single dose; type: ADME, organism-based, Canis lupus familiaris; parameters: dose 5 mg/kg, route intravenous; conditions: in vivo; outline: as §2
HeLa [22] = assay: Inhibition of DNA synthesis in human HeLa cells at 3 uM assessed as bromodeoxyuridine incorporation after 3 hrs; type: functional; parameters: scale not given: the % may be the effect or the level left
Outline: (§4)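 Logarithmically growing HeLa cells exposed to 3 µM for set times, labelled with 50 µM BrdU, fixed in 70% ethanol. DNA content by propidium iodide with RNase A, 30 min at 37 °C; BrdU by FITC anti-BrdU after 2N HCl denaturation; percent positive cells by FACS.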

[23] = Half life in Beagle dog at 10 mg/kg, po administered as single dose; type: ADME, organism-based, Canis lupus familiaris; parameters: dose 10 mg/kg, route oral; conditions: in vivo; outline: as §2
HeLa [24] = assay: Cell cycle arrest in human HeLa cells assessed as accumulation at S phase at 3 uM by fluorescence activated cell sorting; type: functional, cell-based; outline: as §4
[25] = Antiproliferative activity against human SW403 cells after 72 hrs by luciferase based assay; type: functional, cell-based; conditions: SW-403, 72 h; outline: as §1
Cytochrome P450 1A2 = Cytochrome P450 1A2 (Homo sapiens, UniProt P05177); assay: Inhibition of human CYP1A2; type: ADME
[26] = target: ALK tyrosine kinase receptor (Homo sapiens, UniProt Q9UM73); assay: Inhibition of ALK
[27] = Renal clearance in Beagle dog at 5 mg/kg, iv administered as single dose; type: ADME, organism-based, Canis lupus familiaris, Kidney; parameters: dose 5 mg/kg, route intravenous; conditions: in vivo, read-out: CL_renal (converted); outline: as §3
[28] = target: Cell division cycle 7-related protein kinase (Homo sapiens, UniProt O00311); assay: Inhibition of human Cdc7 in human A2780 cells assessed as inhibition of Ser53 phosphorylation of Mcm2 protein after 4 hrs; type: cell-based
Outline: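 A2780 cells exposed for 4 h to a range of concentrations, then lysed in 50 mmol/L Tris-HCl pH 6.8, 1% SDS, 1 mmol/L DTT and sonicated 10 s. 15 µg protein per lane ([…]) was taken for Western blot with phospho-specific antibodies to MCM2 Ser40 and Ser53.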

HT-29 = assay: Antiproliferative activity against human HT-29 cells after 72 hrs by luciferase based assay; type: functional, cell-based; conditions: HT-29, 72 h; outline: as §1
[29] = Volume of distribution at steady state in nu/nu mouse at 10 mg/kg, iv administered as single dose; type: ADME, organism-based; parameters: dose 10 mg/kg, route intravenous; conditions: in vivo, read-out: Vdss
Outline: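 Overnight-fasted male Nu/Nu mice got a single 10 mg/kg dose in 5% dextrose, iv or po, three mice per route. Saphenous blood was drawn at 0.083 (iv) or 0.25 (po), 0.5, 1, 6 and 24 h. Plasma was assayed by LC/MS/MS and analysed noncompartmentally. Tmax is the observed peak time, Vss = CL·MRT, and F is the ratio of dose-normalized AUC∞ po/iv.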

[30] = target: Serine/threonine-protein kinase Chk1 (Homo sapiens, UniProt O14757); assay: Inhibition of CHK1
[31] = Tmax in Beagle dog at 10 mg/kg, po administered as single dose; type: ADME, organism-based, Canis lupus familiaris; parameters: dose 10 mg/kg, route oral; conditions: in vivo; outline: as §3
Hepatocyte = assay: Metabolic stability in rat hepatocytes assessed as intrinsic clearance at 1 uM; type: cell-based; conditions: Liver

Aurora kinase A, sequence (O14965 whole entry): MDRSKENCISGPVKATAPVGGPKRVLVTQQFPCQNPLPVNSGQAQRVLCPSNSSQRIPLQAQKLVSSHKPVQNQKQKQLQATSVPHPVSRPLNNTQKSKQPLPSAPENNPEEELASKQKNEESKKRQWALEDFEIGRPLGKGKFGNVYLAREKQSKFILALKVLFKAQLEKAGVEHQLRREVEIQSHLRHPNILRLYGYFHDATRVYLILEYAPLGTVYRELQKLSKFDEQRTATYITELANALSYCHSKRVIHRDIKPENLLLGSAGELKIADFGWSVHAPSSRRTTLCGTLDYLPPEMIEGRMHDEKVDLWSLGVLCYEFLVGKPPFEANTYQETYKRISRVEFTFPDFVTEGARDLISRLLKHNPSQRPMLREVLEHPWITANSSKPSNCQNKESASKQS
Serine/threonine-protein kinase Chk1, sequence (O14757 whole entry): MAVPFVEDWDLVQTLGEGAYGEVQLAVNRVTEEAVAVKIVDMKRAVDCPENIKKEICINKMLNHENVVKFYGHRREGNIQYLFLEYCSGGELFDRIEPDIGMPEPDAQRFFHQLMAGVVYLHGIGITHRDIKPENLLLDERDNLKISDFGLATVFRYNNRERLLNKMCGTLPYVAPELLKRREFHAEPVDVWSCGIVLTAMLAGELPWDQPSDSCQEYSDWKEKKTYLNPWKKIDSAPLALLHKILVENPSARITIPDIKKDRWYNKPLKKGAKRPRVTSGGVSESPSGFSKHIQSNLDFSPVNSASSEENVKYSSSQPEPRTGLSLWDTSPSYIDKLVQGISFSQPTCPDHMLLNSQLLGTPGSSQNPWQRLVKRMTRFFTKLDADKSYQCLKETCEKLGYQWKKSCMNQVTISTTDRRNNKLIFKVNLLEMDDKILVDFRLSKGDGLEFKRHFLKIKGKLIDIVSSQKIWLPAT
Vascular endothelial growth factor receptor 3, sequence (P35916 whole entry): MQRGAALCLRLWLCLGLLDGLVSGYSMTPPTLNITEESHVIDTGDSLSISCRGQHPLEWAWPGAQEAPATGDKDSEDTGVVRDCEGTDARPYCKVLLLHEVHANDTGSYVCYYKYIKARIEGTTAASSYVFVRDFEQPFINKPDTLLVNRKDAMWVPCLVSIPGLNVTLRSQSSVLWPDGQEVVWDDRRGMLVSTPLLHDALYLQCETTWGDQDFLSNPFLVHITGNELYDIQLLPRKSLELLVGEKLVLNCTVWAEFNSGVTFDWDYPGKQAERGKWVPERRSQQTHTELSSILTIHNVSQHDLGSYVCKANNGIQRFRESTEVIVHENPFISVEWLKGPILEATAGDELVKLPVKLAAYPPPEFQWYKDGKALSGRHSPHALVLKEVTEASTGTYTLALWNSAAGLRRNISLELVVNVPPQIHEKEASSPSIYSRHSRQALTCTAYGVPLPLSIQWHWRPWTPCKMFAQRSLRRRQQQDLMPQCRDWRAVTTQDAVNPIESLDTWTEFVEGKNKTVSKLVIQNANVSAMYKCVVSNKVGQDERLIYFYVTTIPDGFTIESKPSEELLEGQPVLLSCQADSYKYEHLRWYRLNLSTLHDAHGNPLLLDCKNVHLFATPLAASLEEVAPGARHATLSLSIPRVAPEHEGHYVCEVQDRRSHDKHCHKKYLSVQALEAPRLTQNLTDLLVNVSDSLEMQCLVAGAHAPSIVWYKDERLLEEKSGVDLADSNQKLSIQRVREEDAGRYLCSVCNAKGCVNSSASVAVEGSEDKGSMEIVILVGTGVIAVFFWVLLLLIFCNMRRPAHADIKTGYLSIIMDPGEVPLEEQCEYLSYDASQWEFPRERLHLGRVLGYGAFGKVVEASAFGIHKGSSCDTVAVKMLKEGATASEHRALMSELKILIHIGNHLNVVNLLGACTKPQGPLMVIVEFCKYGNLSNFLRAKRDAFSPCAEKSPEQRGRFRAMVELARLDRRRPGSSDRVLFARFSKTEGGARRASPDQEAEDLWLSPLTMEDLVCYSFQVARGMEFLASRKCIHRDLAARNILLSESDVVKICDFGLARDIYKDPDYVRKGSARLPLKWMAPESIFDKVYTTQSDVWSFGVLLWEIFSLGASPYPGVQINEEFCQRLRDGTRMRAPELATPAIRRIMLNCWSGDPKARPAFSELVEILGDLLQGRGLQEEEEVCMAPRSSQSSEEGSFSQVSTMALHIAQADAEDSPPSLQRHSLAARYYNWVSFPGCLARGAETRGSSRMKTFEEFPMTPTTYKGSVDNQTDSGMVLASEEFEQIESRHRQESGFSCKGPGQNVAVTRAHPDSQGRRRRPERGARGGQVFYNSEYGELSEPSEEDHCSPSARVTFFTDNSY
Inhibitor of nuclear factor kappa-B kinase subunit epsilon, sequence (Q14164 whole entry): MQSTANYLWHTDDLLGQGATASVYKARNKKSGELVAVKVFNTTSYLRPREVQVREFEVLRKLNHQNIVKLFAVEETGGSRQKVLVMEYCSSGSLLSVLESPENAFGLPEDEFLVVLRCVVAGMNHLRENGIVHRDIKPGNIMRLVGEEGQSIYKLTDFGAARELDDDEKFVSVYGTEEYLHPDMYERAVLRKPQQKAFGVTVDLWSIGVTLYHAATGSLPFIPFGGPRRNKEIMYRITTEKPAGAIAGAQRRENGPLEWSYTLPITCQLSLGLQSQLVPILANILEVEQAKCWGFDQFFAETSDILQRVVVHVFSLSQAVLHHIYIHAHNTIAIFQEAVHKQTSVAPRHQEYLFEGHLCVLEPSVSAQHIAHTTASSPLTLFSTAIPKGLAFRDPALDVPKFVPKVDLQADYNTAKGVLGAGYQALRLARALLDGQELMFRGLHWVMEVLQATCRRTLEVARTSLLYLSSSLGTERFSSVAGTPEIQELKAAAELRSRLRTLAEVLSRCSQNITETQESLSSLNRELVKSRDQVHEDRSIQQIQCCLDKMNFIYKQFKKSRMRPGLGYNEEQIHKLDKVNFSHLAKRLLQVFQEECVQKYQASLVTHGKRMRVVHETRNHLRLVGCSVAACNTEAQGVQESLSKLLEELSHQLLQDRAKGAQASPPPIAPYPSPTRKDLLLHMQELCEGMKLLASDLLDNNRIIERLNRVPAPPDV
RAC-alpha serine/threonine-protein kinase, sequence (P31749 whole entry): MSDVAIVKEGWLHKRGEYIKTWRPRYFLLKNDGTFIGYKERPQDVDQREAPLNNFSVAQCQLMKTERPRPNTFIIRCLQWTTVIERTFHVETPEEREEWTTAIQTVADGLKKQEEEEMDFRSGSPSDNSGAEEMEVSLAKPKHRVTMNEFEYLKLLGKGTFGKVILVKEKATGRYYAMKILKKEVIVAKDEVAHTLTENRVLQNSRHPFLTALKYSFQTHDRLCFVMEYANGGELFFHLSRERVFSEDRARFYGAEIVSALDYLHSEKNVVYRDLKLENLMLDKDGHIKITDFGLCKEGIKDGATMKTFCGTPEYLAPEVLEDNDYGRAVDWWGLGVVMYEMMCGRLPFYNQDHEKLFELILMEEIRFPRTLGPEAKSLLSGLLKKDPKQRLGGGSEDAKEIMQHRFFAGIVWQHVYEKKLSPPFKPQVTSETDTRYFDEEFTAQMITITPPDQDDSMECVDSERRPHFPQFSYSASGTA
Mitogen-activated protein kinase 1, sequence (P28482 whole entry): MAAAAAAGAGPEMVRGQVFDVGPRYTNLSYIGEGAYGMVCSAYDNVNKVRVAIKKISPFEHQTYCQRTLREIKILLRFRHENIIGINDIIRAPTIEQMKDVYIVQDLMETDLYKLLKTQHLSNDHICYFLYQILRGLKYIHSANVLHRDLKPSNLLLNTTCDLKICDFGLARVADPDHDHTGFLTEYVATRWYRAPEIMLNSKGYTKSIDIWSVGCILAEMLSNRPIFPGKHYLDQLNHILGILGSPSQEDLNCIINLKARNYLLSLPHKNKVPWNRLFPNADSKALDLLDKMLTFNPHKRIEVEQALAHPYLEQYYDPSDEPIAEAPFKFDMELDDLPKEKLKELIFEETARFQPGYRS
Cell division cycle 7-related protein kinase, sequence (O00311 whole entry, looked up): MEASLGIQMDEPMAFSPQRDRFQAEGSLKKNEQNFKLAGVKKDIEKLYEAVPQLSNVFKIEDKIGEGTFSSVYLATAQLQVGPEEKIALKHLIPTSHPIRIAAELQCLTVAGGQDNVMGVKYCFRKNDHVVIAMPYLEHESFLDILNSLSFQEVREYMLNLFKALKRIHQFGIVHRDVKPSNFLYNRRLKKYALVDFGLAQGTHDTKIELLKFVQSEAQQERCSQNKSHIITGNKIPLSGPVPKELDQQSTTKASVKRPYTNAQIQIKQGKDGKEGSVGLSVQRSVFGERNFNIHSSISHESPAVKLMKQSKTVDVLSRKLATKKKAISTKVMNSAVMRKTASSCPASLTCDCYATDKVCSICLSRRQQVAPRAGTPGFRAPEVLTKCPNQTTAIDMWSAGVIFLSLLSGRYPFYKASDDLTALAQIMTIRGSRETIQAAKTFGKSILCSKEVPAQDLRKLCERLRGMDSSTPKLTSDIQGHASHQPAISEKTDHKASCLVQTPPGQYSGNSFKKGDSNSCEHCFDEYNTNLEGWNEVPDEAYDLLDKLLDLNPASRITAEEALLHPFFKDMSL
Cytochrome P450 1A2, sequence (P05177 whole entry): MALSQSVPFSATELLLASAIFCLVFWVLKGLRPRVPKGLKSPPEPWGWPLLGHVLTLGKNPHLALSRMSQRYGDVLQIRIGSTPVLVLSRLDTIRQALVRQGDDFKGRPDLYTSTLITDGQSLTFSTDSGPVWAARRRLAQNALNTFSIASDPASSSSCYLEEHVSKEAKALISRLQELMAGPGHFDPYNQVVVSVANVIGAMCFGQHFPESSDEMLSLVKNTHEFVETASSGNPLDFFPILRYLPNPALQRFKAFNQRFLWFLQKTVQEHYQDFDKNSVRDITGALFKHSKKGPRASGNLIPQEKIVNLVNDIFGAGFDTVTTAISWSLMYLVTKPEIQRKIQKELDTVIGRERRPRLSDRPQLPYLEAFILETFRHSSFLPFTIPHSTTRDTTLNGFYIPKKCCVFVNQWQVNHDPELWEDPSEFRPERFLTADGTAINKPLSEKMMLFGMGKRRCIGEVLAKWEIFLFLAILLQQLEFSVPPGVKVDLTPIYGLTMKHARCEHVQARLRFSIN

Nc1nccc(-c2cc3c([nH]2)[C@@H](CCF)CNC3=O)n1
pIC50 [1]: 6.17 | pIC50 [2]: < 5.40 | pIC50 [3]: 5.92 | pIC50 [4]: 6.44 | pIC50 [5]: < 5.40 | Activity (Mus musculus): Active | pIC50 (Aurora kinase A): < 5.40 | pIC50 [6]: < 5.40 | pIC50 [7]: < 5.40 | AUC(0-inf) [8]: 6.4 µM·h | pIC50 [9]: < 5.40 | pIC50 [10]: 5.79 | pIC50 [11]: < 5.40 | Vd [12]: 2.1 L/kg | pIC50 [13]: 6.40 | pIC50 [14]: 6.86 | pIC50 [15]: 6.07 | pIC50 [16]: < 5.40 | half-life [17]: 60 min | Cmax [18]: 2600 nM | Activity (Cytochrome P450 2C8): Not Active | Cmax [19]: 2000 nM | pIC50 (NHDF): 5.80 | Tmax [20]: 18 min | clearance [21]: 53.3 mL/min/kg | Activity (HeLa [22]): 28% | half-life [23]: 72 min | Activity (HeLa [24]): Active | pIC50 [25]: 6.22 | Activity (Cytochrome P450 1A2): Not Active | pIC50 [26]: < 5.40 | CL renal [27]: 6.67 mL/min/kg | MED [28]: 0.6 µM | pIC50 (HT-29): 5.39 | Vd [29]: 2.6 L/kg | pIC50 [30]: < 5.40 | Tmax [31]: 18 min | CL (mL.min-1.kg-1) (Hepatocyte): 5
